{"source": "ChEMBL document CHEMBL5150022", "about": "“Small Molecule Inhibitors of Lymphocyte Perforin as Focused Immunosuppressants for Infection and Autoimmunity” (J Med Chem, 2022)", "key": {"[1]": {"experiment": "Inhibition of Perforin-1 in sheep red blood cells incubated for 30 mins", "type": "cell-based, Ovis aries", "settings": "rbc", "summary_of_the_method": "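Recombinant mouse perforin-mediated lysis of sheep red blood cells, read as turbidity change by absorbance at 650 nm. Compounds first tested at a single 20 μM point, then at 100, 20, 4, 0.8 and 0.16 μM to give IC₅₀. Hits were rechecked with 0.1% BSA.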"}, "[2]": {"target": "T1, Perforin-1 (Homo sapiens) (UniProt P14222)", "T1 sequence (whole entry)": "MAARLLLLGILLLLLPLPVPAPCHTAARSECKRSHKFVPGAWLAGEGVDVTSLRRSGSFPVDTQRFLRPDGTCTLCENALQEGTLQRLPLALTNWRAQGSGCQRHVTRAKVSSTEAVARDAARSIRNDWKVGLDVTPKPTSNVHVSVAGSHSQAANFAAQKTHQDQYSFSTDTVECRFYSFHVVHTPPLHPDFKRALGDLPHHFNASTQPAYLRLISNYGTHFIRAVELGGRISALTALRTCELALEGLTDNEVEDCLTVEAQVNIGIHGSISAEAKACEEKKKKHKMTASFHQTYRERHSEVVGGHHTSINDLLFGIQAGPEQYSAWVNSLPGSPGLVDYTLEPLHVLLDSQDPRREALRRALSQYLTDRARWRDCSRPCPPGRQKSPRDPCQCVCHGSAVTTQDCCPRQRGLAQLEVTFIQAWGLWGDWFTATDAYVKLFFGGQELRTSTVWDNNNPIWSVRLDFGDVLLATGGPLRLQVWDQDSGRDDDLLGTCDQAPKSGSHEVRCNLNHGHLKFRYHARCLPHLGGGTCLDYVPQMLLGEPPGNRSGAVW", "experiment": "Inhibition of Perforin-1 in human Jurkat cells at 20 uM incubated for 4 hrs relative to control", "type": "cell-based"}, "[3]": {"target": "T2, Perforin-1 (Mus musculus) (UniProt P10820)", "T2 sequence (whole entry)": "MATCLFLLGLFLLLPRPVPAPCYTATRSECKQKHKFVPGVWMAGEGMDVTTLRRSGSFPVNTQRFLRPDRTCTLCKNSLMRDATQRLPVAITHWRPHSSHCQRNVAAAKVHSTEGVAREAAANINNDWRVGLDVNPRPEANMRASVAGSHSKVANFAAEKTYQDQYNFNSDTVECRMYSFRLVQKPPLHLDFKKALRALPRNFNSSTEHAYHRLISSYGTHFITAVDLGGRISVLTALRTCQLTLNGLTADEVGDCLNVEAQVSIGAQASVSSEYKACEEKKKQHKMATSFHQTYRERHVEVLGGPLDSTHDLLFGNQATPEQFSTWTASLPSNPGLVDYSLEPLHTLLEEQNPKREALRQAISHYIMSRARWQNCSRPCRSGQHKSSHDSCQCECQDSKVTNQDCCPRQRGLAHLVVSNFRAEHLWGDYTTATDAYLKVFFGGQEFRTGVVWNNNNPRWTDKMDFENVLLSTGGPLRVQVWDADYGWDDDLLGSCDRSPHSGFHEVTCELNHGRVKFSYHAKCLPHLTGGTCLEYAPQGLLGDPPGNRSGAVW", "experiment": "Inhibition of mouse Perforin-1 in Natural killer cell at 20 uM relative to control"}, "[4]": {"target": "T1, Perforin-1 (Homo sapiens)", "experiment": "Inhibition of Perforin-1 in human Natural killer cells at 20 uM incubated after 24 hrs relative to control", "type": "cell-based", "settings": "Natural killer cell, time 4.0 hrs, in the assay text read “after 4 hrs” for “after 24 hrs”", "summary_of_the_method": "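Human KHYG1 NK cells plus medium coincubated with inhibitor at 20 μM final, or 5 μM in one case. ⁵¹Cr-labelled K562 leukaemia targets added; lysis measured by ⁵¹Cr release after 4 h. Effector NK cell viability measured 24 h later.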"}, "[5]": {"experiment": "Antiproliferative activity against human KHYG-1 at 20 uM incubated for 20 mins", "type": "functional"}, "[6]": {"experiment": "Stability in human plasma incubated for 24 hrs by HPLC analysis", "type": "ADME, cell-free", "settings": "read-out: Stability", "summary_of_the_method": "(§1)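 Compound incubated in human or mouse plasma at 37 °C for 24 h; parent remaining quantified by HPLC.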"}, "[7]": {"experiment": "Stability in mouse plasma incubated for 24 hrs by HPLC analysis", "type": "ADME, cell-free", "settings": "read-out: Stability", "summary_of_the_method": "as §1"}, "[8]": {"experiment": "Cytotoxicity against human Natural killer cells at 20 uM", "settings": "natural killer cell"}, "[9]": {"experiment": "Cytotoxicity against human Natural killer cells assessed as reduction in cell viability at 20 uM"}, "[10]": {"experiment": "Mutagenicity in Salmonella typhimurium TA100 by AMES test", "type": "toxicity, Salmonella enterica subsp. enterica serovar Typhimurium"}, "[11]": {"experiment": "Elimination half life in mouse plasma at 10 to 160 mg/kg, po measured for 24 hrs", "type": "ADME, organism-based", "settings": "dose 10-160 mg/kg, read-out: beta t1/2 (converted)"}, "[12]": {"experiment": "Plasma protein binding in mouse", "type": "ADME, cell-free", "settings": "read-out: PPB (converted)"}, "[13]": {"target": "T1, Perforin-1 (Homo sapiens)", "experiment": "Inhibition of Perforin-1 in human KHYG-1 cells assessed as unbound concentration", "type": "cell-based", "summary_of_the_method": "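KHYG1 NK cell killing of ⁵¹Cr-labelled K562 targets; IC₉₀ determined. Compound binding to proteins in the assay medium was measured and used to estimate the unbound IC₉₀.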"}, "[14]": {"experiment": "Toxicity in C57BL/6 mouse assessed as animal survival at 100 mg/kg, po measured for 2 days", "type": "organism-based", "settings": "in vivo, time 2 day, read-out: Activity"}, "[15]": {"experiment": "Toxicity in C57BL/6 mouse assessed as effect on aspartate transaminase level at 100 mg/kg, po measured for 2 days", "type": "organism-based", "settings": "in vivo, 48 h, time 2 day"}, "[16]": {"target": "Beta-secretase 1 (Homo sapiens) (UniProt P56817)", "sequence (P56817 whole entry)": "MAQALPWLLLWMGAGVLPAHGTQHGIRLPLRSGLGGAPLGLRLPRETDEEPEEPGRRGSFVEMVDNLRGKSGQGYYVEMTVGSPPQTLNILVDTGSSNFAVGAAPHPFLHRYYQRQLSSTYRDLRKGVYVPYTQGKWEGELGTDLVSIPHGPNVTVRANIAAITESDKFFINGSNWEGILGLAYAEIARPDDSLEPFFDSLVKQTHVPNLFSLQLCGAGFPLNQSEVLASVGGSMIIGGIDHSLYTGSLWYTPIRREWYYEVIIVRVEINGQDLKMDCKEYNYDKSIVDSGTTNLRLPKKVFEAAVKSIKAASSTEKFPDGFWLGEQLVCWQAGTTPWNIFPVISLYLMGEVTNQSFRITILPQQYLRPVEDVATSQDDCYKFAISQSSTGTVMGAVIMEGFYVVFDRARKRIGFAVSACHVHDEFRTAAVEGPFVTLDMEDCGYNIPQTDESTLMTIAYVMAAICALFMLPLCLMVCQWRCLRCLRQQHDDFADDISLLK", "experiment": "Inhibition of BACE1 (unknown origin) at 1 uM relative to control"}, "Brain [17]": {"test_system": "Brain", "experiment": "Anti-neuroinflammation in LPS-induced mouse brain assessed as reduction in caspase-3/7 production at 250 microg/kg administered for 3 days", "type": "functional", "set-up": "scale not given: the % may be the effect or the level left", "settings": "dose 250 µg/kg; time 3 day"}, "Brain [18]": {"test_system": "Brain", "experiment": "Anti-neuroinflammation in LPS-induced mouse brain assessed as reduction in prostaglandin E2 production at 250 microg/kg administered for 3 days", "type": "functional", "set-up": "scale not given: the % may be the effect or the level left", "settings": "dose 250 µg/kg; time 3 day"}, "Acetylcholinesterase": {"target": "Acetylcholinesterase (Homo sapiens, UniProt P22303)", "sequence (P22303 whole entry)": "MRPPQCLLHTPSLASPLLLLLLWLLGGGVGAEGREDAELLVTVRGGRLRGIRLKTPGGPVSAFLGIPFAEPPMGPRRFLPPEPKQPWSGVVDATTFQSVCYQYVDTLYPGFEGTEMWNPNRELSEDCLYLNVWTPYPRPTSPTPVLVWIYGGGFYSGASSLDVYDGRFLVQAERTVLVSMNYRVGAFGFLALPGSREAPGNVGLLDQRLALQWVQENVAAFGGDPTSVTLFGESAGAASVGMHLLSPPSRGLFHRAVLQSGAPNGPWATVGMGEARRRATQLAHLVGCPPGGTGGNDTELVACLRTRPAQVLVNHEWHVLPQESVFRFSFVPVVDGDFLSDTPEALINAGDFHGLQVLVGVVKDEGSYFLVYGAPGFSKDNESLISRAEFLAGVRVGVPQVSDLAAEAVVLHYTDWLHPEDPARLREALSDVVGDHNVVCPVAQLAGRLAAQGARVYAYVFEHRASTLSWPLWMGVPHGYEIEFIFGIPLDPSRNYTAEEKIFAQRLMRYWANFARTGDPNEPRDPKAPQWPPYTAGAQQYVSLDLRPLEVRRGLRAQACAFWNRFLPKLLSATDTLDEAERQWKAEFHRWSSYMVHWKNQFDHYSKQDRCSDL", "experiment": "Inhibition of AChE (unknown origin)"}, "[19]": {"experiment": "Reversal of Perforin-1 dependent NK-cell mediated graft rejection in human KHYG-1 cells assessed as reduction in perforin-1 activity at 90 mg/kg for 24 days relative to control", "type": "functional", "set-up": "scale not given: the % may be the effect or the level left", "settings": "time 24 day"}}, "note": "Several values for one entry are separate records, joined by “and”; a condition that tells them apart may be missing. Equal entries are not always repeated.", "data": [{"smiles": "O=C1NC(=S)N/C1=C/c1ccc(-c2ccc3c(c2)CCNC3=O)s1", "values": [{"measurement": "IC50", "setting": "[1]", "value": 14.7, "unit": "µM"}, {"measurement": "inhibition", "setting": "[2]", "value": 98, "unit": "%"}, {"measurement": "inhibition", "setting": "[3]", "value": 60, "unit": "%"}]}, {"smiles": "NC(=O)c1ccc(-c2ccc(-c3ccc4c(c3)COC4=O)s2)cc1", "values": [{"measurement": "IC50", "setting": "[1]", "value": 13.2, "unit": "µM"}, {"measurement": "inhibition", "setting": "[2]", "value": 52, "unit": "%"}, {"measurement": "inhibition", "setting": "[4]", "value": 63, "unit": "%"}, {"measurement": "Activity", "setting": "[5]", "value": 70, "unit": "%"}, {"measurement": "remaining at 24 h", "setting": "[6]", "value": 46, "unit": "%"}, {"measurement": "remaining at 24 h", "setting": "[7]", "value": 75, "unit": "%"}, {"measurement": "Activity", "setting": "[8]", "value": "38% and 63%"}, {"measurement": "Activity", "setting": "[9]", "value": 90, "unit": "%"}]}, {"smiles": "NC(=O)c1ccc(-c2ccc(-c3ccc4c(c3)COC4=O)s2)cn1", "values": [{"measurement": "Activity", "setting": "[8]", "value": 80, "unit": "%"}, {"measurement": "Activity", "setting": "[9]", "value": 82, "unit": "%"}]}, {"smiles": "CNC(=O)c1ccc(-c2c(C#N)c(N)n3c(nc4ccccc43)c2C#N)cc1", "values": [{"measurement": "IC50", "setting": "[1]", "value": 1.04, "unit": "µM"}, {"measurement": "inhibition", "setting": "[2]", "value": 91, "unit": "%"}, {"measurement": "Activity", "setting": "[5]", "value": 84, "unit": "%"}]}, {"smiles": "Cc1cc2c(c(=S)[nH]1)C(=O)O/C2=C\\c1cc2ccccc2s1", "values": [{"measurement": "IC50", "setting": "[1]", "value": 0.97, "unit": "µM"}, {"measurement": "inhibition", "setting": "[2]", "value": 63, "unit": "%"}, {"measurement": "Activity", "setting": "[5]", "value": 89, "unit": "%"}]}, {"smiles": "Cc1cc2c(c(=S)[nH]1)C(=O)O/C2=C\\c1ccc(C)o1", "values": [{"measurement": "IC50", "setting": "[1]", "value": 9.7, "unit": "µM"}, {"measurement": "inhibition", "setting": "[2]", "value": 100, "unit": "%"}, {"measurement": "IC50", "setting": "[10]", "value": 3.4, "unit": "µM"}]}, {"smiles": "O=C1NC(=S)N/C1=C/c1ccc(-c2ccc3c(c2)COC3=O)o1", "values": [{"measurement": "IC50", "setting": "[1]", "value": 7.2, "unit": "µM"}, {"measurement": "inhibition", "setting": "[2]", "value": 99, "unit": "%"}]}, {"smiles": "CN1Cc2cc(-c3ccc(-c4cncc(NS(=O)(=O)c5ccccc5[N+](=O)[O-])c4)s3)ccc2C1=O", "values": [{"measurement": "half-life", "setting": "[11]", "value": 2.4, "unit": "h"}, {"measurement": "fraction unbound", "setting": "[12]", "value": 0.002}, {"measurement": "IC90", "setting": "[13]", "value": 0.77, "unit": "µM"}, {"measurement": "survival at 48 h", "setting": "[14]", "value": 100, "unit": "%"}, {"measurement": "Activity", "setting": "[15]", "value": 60, "unit": "%"}]}, {"smiles": "O=C1OCc2cc(-c3ccc(-c4ccc(CO)cc4)s3)ccc21", "values": [{"measurement": "inhibition", "setting": "[16]", "value": 72, "unit": "%"}, {"measurement": "Activity", "setting": "Brain [17]", "value": 63, "unit": "%"}, {"measurement": "Activity", "setting": "Brain [18]", "value": 55, "unit": "%"}, {"measurement": "IC50", "setting": "Acetylcholinesterase", "value": 8, "unit": "µM"}]}, {"smiles": "COc1ncc(-c2ccc(-c3cnc4c(c3)CN(C)C4=O)s2)cc1NS(=O)(=O)c1ccc(F)cc1F", "values": [{"measurement": "Activity", "setting": "[19]", "value": 66, "unit": "%"}]}]}
